Assay results as given in ChEMBL document CHEMBL2176894, “Cyanobacterial peptides as a prototype for the design of potent β-secretase inhibitors and the development of selective chemical probes for other aspartic proteases” (J Med Chem, 2012).
Calls of active or inactive are those of the source. The rule behind the calls is not given here. Starred links: 1 amine or outer side, 2 acyl side, 3 side chain; linkers in the order of their positions; H or OH if unused. Non-standard residues stand in square brackets, D forms with d. Residues, ends and D or L forms follow the SMILES beside them. Ahppa(3S,4S) = O=C(C[C@H](O)[C@H](Cc1ccccc1)N[*:1])[*:2]; dNMeF = CN[C@H](Cc1ccccc1)C(=O)O; NMeQ = CN[C@@H](CCC(N)=O)C(=O)O; Lac = C[C@H](O)C(=O)O

Assays:
[1] = molecular target: T1, Gamma-secretase (Homo sapiens) (UniProt Q96BI3+Q9NZ42+Q8WW43+P49768+Q92542+P49810); assay: Inhibition of gamma secretase expressed in human H4 cells assessed as reduction in CTF levels at 10 uM incubated for 16 hrs by immunoblot; format: cell-based
[2] = molecular target: T1, Gamma-secretase (Homo sapiens); assay: Inhibition of gamma secretase expressed in human H4 cells assessed as reduction in C83 levels at 10 uM incubated for 16 hrs by immunoblot; format: cell-based
[3] = molecular target: T1, Gamma-secretase (Homo sapiens); assay: Inhibition of gamma secretase expressed in human H4 cells expressing BRI-C99 fusion protein assessed as C99 fragment accumulation fragment at 100 nM incubated for 16 hrs in by immunoblot; format: cell-based
How it was run: (§1)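 H4 cells overexpressing Bri-C99 (400000/well) were kept in Opti-MEM with 1% serum and treated 16 h with test compound (10 μM), LY411575 (100 nM) or BACE1 inhibitor IV (1 μM). Cells were lysed in TBS/1% Triton X-100 and run on a 12% bis-tris gel. Blots were probed with CT-20 antibody for furin-generated C99 and read on an infrared imager.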

Brain = assay: Drug concentration in CF1 mouse brain at 30 mg/kg, ip measured 3 hrs post dose by HPLC-MS method relative to compound plasma concentration; format: ADME, organism-based; parameters: dose 30 mg/kg, route intraperitoneal
How it was run: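 CF-1 mice, 8 weeks old, 25−35 g, given 30 mg/kg i.p. in 5% DMSO/15% Solutol HS 15/10% EtOH/65% water; killed 3 h post-dose. Cerebellum and cortex homogenized in acetonitrile (1:10 w:v) containing internal standard, then re-extracted. Plasma was taken by cardiac puncture into K-EDTA. Levels were measured by HPLC-MS (MRM, negative ionization) and interpolated from a calibration curve.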

Serum [4] = assay: Stability in mouse serum by HPLC-MS method; format: ADME, cell-free
How it was run: (§2)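 Compound (10 μL of 25 μg/mL) was incubated with 100 μL mouse serum at 37 °C for 0, 1, 2, 4, 8, 12 and 24 h. The reaction was quenched with EtOAc plus internal standard, shaken 5 min, centrifuged at 16000g, and the organic layer dried and taken up in MeOH. Parent and ester-hydrolysis acid were quantified by HPLC-MS MRM interpolation; n = 2.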

[5] = Permeability at 10 uM at pH 7.4 by PAMPA method; format: ADME; conditions: read-out: permeability
How it was run: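 Filters were coated with BBB-1 lipid, with brain sink buffer in the acceptor. Plates were incubated 4 h at room temperature, humidified. Absorbance was read at 250−350 nm and Pe calculated. Triplicate; mean ± SD.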

Cathepsin D = Cathepsin D (Homo sapiens, UniProt P07339); assay: Inhibition of cathepsin D by fluorescence assay
Chain of Cathepsin D (P07339 65-162 limits assumed): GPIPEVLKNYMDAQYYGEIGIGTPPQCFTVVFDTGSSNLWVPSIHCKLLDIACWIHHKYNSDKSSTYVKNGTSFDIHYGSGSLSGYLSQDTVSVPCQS
Chain of Cathepsin D (P07339 169-412 limits assumed): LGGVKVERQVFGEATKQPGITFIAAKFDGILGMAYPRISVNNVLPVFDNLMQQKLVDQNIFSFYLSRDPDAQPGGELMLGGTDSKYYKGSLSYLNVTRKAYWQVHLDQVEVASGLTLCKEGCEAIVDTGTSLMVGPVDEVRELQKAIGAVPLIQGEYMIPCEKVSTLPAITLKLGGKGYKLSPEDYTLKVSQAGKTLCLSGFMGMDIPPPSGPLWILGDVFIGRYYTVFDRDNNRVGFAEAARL

Mus musculus = assay: Reduction in […] in CF1 mouse at 30 mg/kg, ip measured 3 hrs post dose by sandwich ELISA; format: functional, organism-based; parameters: dose 30 mg/kg
Cathepsin E = molecular target: T2, Cathepsin E (Homo sapiens, UniProt P14091); assay: Inhibition of cathepsin E by fluorescence assay
T2 sequence (P14091 whole entry): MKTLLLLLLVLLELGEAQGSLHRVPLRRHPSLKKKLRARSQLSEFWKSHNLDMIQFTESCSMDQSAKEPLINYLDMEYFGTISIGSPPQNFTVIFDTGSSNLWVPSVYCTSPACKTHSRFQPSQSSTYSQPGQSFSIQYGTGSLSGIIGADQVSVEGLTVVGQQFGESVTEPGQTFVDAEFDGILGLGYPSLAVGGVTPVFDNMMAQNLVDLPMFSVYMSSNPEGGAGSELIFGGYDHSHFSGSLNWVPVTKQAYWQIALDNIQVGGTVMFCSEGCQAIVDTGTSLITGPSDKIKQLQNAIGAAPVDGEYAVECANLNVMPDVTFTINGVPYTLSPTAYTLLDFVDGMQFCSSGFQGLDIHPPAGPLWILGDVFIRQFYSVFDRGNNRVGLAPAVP

Beta-secretase 1 [6] = molecular target: T3, Beta-secretase 1 (Homo sapiens, UniProt P56817); assay: Inhibition of BACE1 by fluorescence assay
T3 sequence (P56817 whole entry): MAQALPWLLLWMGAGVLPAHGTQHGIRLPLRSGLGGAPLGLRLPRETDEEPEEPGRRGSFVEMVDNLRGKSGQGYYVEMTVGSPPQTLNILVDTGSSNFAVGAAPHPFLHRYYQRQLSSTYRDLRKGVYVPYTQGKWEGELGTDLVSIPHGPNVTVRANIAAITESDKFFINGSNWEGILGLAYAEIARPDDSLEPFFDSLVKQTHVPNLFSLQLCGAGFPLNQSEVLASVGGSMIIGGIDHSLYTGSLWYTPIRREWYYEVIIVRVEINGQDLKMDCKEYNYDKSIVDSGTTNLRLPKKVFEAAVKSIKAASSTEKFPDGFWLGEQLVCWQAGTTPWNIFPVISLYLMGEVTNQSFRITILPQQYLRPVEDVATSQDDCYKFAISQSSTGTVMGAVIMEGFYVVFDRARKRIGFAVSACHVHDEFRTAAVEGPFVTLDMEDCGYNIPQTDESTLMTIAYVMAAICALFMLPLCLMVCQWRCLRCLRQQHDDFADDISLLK

Beta-secretase 1 [7] = molecular target: T3, Beta-secretase 1; assay: Inhibition of BACE1 expressed in CHO 2B7 cells expressing wild type APP695 assessed as reduction in Abeta40/Abeta42 levels incubated for 16 hrs by sandwich ELISA; format: cell-based
Beta-secretase 1 [8] = molecular target: T3, Beta-secretase 1; conditions: H4, at 10 µM
Serum [9] = assay: Drug metabolism in mouse serum assessed as ester hydrolysis mediated formation of metabolites by HPLC-MS method; format: ADME, cell-free; how it was run: as §2
H4 = assay: Inhibition of Alpha secretase expressed in human H4 cells assessed as reduction in C83 levels at 10 uM incubated for 16 hrs by immunoblot; format: cell-based
How it was run: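 H4 cells (3 × 10⁵/well) adhered 4−6 h in DMEM/10% FCS at 37 °C, then were switched to serum-free Ultraculture containing compound at 10 μM final for 16 h. Cells were lysed in NP40/deoxycholate buffer, and protein was equalized by BCA. Lysates were run on 10−20% tricine gels and immunoblotted with antibody to the APP C-terminal 20 residues (1:2000); C99 and C83 were imaged on an infrared system.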

Beta-secretase 1 [10] = molecular target: T3, Beta-secretase 1; assay: Inhibition of BACE1 expressed in human H4 cells assessed as reduction in CTF levels at 10 uM incubated for 16 hrs by immunoblot; format: cell-based
[11] = Permeability at 10 uM at pH 5.0 by PAMPA method; format: ADME; conditions: read-out: permeability
[12] = Drug metabolism in human H4 cells lysates assessed as ester hydrolysis mediated formation of metabolites by HPLC-MS method; format: ADME, cell-based, Lysate
How it was run: (§3)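 H4 whole-cell lysate was diluted to 1 mg/mL protein in 0.1 M phosphate buffer, pH 7.4. Parent and acid hydrolysis product were extracted with EtOAc with internal standard. Quantitation was by HPLC-MS MRM against a calibration curve; n = 2.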

[13] = molecular target: T1, Gamma-secretase (Homo sapiens); assay: Inhibition of gamma secretase expressed in human H4 cells expressing BRI-C99 fusion protein assessed as C99 fragment accumulation fragment at 10 uM incubated for 16 hrs in by immunoblot; format: cell-based; how it was run: as §1
[14] = Stability in human H4 cells lysates by HPLC-MS method; format: ADME, cell-based, Lysate; how it was run: as §3
Nucleic Acid = assay: Ratio of drug level in CF1 mouse brain to IC50 for inhibition of BACE1-mediated Abeta40/Abeta42 production in CHO 2B7 cells expressing wild type APP695; format: cell-based
How it was run: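 CF-1 mice (8 weeks, 25−35 g) received 30 mg/kg i.p. in 5% DMSO/15% Solutol HS 15/10% EtOH/65% water and were killed 3 h post-dose. Cerebellum and cortex were homogenized in acetonitrile (1:10 w:v) with internal standard and quantified by HPLC-MS (MRM, negative ion). The cellular reference was CHO 2B7 (APP695 wt): 16 h treatment, 1% DMSO, secreted Aβ40/Aβ42 sandwich ELISA.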

Drug uptake (Brain) [%]	IC50 (Cathepsin D) [nM]	IC50 (Cathepsin E) [nM]	IC50 (Beta-secretase 1 [6]) [nM]	inhibition (Beta-secretase 1 [8])	inhibition [13]	SMILES	other results
–	–	–	–	–	–	C[C@H](NC(=O)[C@@H](O)c1cc(F)cc(F)c1)C(=O)N[C@@H]1C(=O)N(C)c2ccccc2-c2ccccc21	inhibition [1]: Active; inhibition [2]: Active; inhibition [3]: Active
2.5	11.3	210	128	Active	inactive	COC(=O)[C@@H]1CCCN1C(=O)[C@@H](Cc1ccccc1)N(C)C(=O)[C@H](C)NC(=O)[C@H](CC(C)C)NC(=O)C[C@H](O)[C@H](Cc1ccccc1)NC(=O)c1cc(NS(C)(=O)=O)cc(C(=O)N[C@H](C)c2ccccc2)c1	Stability (Serum [4]): Stable; Papp at 10 µM [5]: 8.58 ×10⁻⁶ cm/s; Activity (Mus musculus): inactive; IC50 (Beta-secretase 1 [7]): 100 nM; Drug metabolism (Serum [9]): Active; inhibition (H4): inactive; inhibition (Beta-secretase 1 [10]): Active; Papp at 10 µM [11]: 10.7 ×10⁻⁶ cm/s; Drug metabolism [12]: Active; Stability [14]: Stable; Ratio (Nucleic Acid): 3
–	20.9	30.4	124	Active	–	CC(C)C[C@H](NC(=O)C[C@H](O)[C@H](Cc1ccccc1)NC(=O)[C@H](CCC(N)=O)N(C)C(=O)[C@@H](NC(=O)[C@H](C)O)C(C)C)C(=O)N[C@@H](C)C(=O)N(C)[C@H](Cc1ccccc1)C(=O)NCc1ccccc1	–
10	–	–	–	–	–	COc1cccc(CNC[C@@H](O)[C@H](Cc2ccccc2)NC(=O)c2cc(C(=O)N[C@H](C)c3ccccc3)cc(N(C)S(C)(=O)=O)c2)c1	–
–	–	37.5	–	–	–	COC(=O)[C@@H]1CCCN1C(=O)[C@@H](Cc1ccccc1)N(C)C(=O)[C@H](C)NC(=O)[C@H](CC(C)C)NC(=O)C[C@H](O)[C@H](Cc1ccccc1)NC(=O)[C@H](CCC(N)=O)N(C)C(=O)[C@@H](NC(=O)[C@H](C)O)C(C)C [TASIAMIDE B]	–
–	–	1450	–	–	–	COC(=O)[C@@H]1CCCN1C(=O)[C@@H](Cc1ccccc1)N(C)C(=O)[C@@H](C)NC(=O)[C@H](CC(C)C)NC(=O)C[C@H](O)[C@H](Cc1ccccc1)NC(=O)[C@H](CCC(N)=O)N(C)C(=O)[C@@H](NC(=O)[C@H](C)O)C(C)C	–
–	0.126	1.92	–	–	–	COC(=O)[C@@H]1CCCN1C(=O)[C@@H](Cc1ccccc1)N(C)C(=O)[C@H](C)NC(=O)[C@H](CC(C)C)NC(=O)C[C@H](O)[C@H](Cc1ccccc1)NC(=O)[C@H](CCC(N)=O)N(C)C(=O)[C@@H](NC(=O)OC(C)(C)C)C(C)C	–
–	54.1	20.8	73	Active	–	CC(C)C[C@H](NC(=O)C[C@H](O)[C@H](Cc1ccccc1)NC(=O)[C@H](CCC(N)=O)N(C)C(=O)[C@@H](NC(=O)[C@H](C)O)C(C)C)C(=O)N[C@@H](C)C(=O)N(C)[C@H](Cc1ccccc1)C(=O)O (H-[Lac]V[NMeQ][Ahppa(3S,4S)]LA[dNMeF]-OH)	–
–	–	–	–	–	inactive	COC(=O)[C@@H]1CCCN1C(=O)[C@@H](Cc1ccccc1)N(C)C(=O)[C@H](C)NC(=O)[C@H](CC(C)C)NC(=O)C[C@H](O)[C@H](Cc1ccccc1)NC(=O)[C@H](CCC(N)=O)N(C)C(=O)[C@@H](NC(=O)[C@H](C)O)C(C)C	–
5.8	5.84	36.4	–	Active	inactive	COC(=O)[C@@H]1CCCN1C(=O)[C@@H](Cc1ccccc1)N(C)C(=O)[C@H](C)NC(=O)[C@H](CC(C)C)NC(=O)C[C@H](O)[C@H](Cc1ccccc1)NC(=O)c1cc(C(=O)N[C@H](C)c2ccccc2)cc(N(C)S(C)(=O)=O)c1	Stability (Serum [4]): Stable; Activity (Mus musculus): Active; IC50 (Beta-secretase 1 [7]): 10 nM; Drug metabolism (Serum [9]): Active; inhibition (H4): inactive; inhibition (Beta-secretase 1 [10]): Active; Drug metabolism [12]: Active; Stability [14]: Stable; Ratio (Nucleic Acid): 20
